Tests used:
[1] = tested on: RAW264.7; assay: Antiinflammatory activity against mouse RAW264.7 cells assessed as inhibition of LPS-induced NF-kappaB activation […] assessed after 24 hrs by SEAP reporter gene assay; format: functional, cell-based
In short: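 RAW264.7 cells stably carrying a plasmid with eight κB elements driving SEAP were seeded at 5 × 10^4 cells/well and held 3 h at 37 °C. Cells then received test compounds at various concentrations together with LPS (1 µg/mL) for 24 h. Supernatant was heated 65 °C for 5 min, then mixed with 2× SEAP buffer (2 M diethanolamine, 1 mM MgCl2, 20 mM L-homoarginine) for 10 min at 37 °C. p-Nitrophenyl phosphate substrate was added, incubated at 37 °C, and A405 read. Dose-response IC50 reported.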

[2] = tested on: RAW264.7; assay: Antiinflammatory activity against mouse RAW264.7 cells assessed as inhibition of LPS-induced NO production […] assessed after 24 hrs by Griess reagent assay; format: functional, cell-based
In short: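 RAW264.7 cells were seeded at 1 × 10^5 cells/well and held 3 h. They were then stimulated with LPS (1 µg/mL) for 24 h with or without compound. Supernatant nitrite was measured by Griess reaction: equal volumes of supernatant and reagent (0.1% N-(1-naphthyl)ethylenediamine and 1% sulfanilamide in 5% phosphoric acid, 1:1), absorbance at 570 nm. Values were quantified against a sodium nitrite standard curve. Aminoguanidine served as reference. IC50 reported. Viability was checked by MTT.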

| IC50 [1] [µM] | IC50 [2] [µM] | Structure (SMILES) |
| --- | --- | --- |
| 36.7 | 43.6 | CC(=O)O[C@H]1CC[C@@H](C)[C@]23OC(C)(C)[C@H](C[C@H](OC(=O)c4ccco4)[C@]12C)[C@H]3OC(=O)c1ccco1 [ORBICULIN D] |
| > 300 | > 300 | CC(=O)O[C@H]1C[C@@H](C)[C@]23OC(C)(C)[C@H](C[C@H](OC(=O)c4ccccc4)[C@]2(C)[C@H]1OC(C)=O)[C@H]3OC(=O)c1ccco1 [ORBICULIN E] |
| > 300 | > 300 | CC(=O)O[C@H]1[C@@H](OC(=O)c2ccco2)C[C@@H](C)[C@]23OC(C)(C)[C@H](C[C@H](OC(=O)c4ccccc4)[C@]12C)[C@H]3OC(=O)c1ccco1 [ORBICULIN F] |
| 33.5 | 50.4 | CC(=O)O[C@@H]1[C@@H]2[C@@H](OC(=O)c3ccco3)[C@]3(OC2(C)C)[C@H](C)CC[C@H](OC(C)=O)[C@@]3(C)[C@H]1OC(=O)c1ccco1 [ORBICULIN H] |
| 61.5 | 51.2 | CC(=O)O[C@H]1[C@@H](OC(=O)c2ccco2)C[C@@H](C)[C@]23OC(C)(C)[C@H](C[C@H](OC(=O)c4ccco4)[C@]12C)[C@H]3OC(=O)c1ccco1 [ORBICULIN I] |

| Structure (SMILES) | IC50 [1] [µM] | IC50 [2] [µM] |
| --- | --- | --- |
| CC1(C)CCC[C@@]2(C)C1=C(O)C(=O)c1cc(O)c(O)cc12 [CELAPHANOL A] | 18.2 | 32.6 |
| CC1=C(O)C(=O)C=C2C1=CC=C1[C@@]2(C)CC[C@@]2(C)[C@@H]3C[C@](C)(C(=O)O)CC[C@]3(C)CC[C@]12C [CELASTROL] | 0.27 | 0.23 |
| CC(=O)O[C@H]1C[C@@H](C)[C@]23OC(C)(C)[C@H](C[C@H](OC(=O)c4ccccc4)[C@]2(C)[C@H]1OC(C)=O)[C@H]3OC(=O)c1ccccc1 [ORBICULIN A] | > 300 | > 300 |
| N=C(N)NN [PIMAGEDINE] |  | 16.3 |
